Assay results reported in ChEMBL document CHEMBL3390837, “Bridged tetrahydroisoquinolines as selective NADPH oxidase 2 (Nox2) inhibitors” (Medchemcomm, 2013).

Key:
[1] = biological target: T1, NADPH oxidase 2 (Homo sapiens, UniProt P04839); test: Inhibition of full length human NOX2 transfected in COS 22 cells assessed as inhibition of Phorbol 12-myristate 13-acetate-stimulated ROS generation by measuring H2O2 production by fluorescence assay in presence of superoxide dismutase; type: cell-based; conditions: read-out: IC50
T1 sequence (P04839 whole entry): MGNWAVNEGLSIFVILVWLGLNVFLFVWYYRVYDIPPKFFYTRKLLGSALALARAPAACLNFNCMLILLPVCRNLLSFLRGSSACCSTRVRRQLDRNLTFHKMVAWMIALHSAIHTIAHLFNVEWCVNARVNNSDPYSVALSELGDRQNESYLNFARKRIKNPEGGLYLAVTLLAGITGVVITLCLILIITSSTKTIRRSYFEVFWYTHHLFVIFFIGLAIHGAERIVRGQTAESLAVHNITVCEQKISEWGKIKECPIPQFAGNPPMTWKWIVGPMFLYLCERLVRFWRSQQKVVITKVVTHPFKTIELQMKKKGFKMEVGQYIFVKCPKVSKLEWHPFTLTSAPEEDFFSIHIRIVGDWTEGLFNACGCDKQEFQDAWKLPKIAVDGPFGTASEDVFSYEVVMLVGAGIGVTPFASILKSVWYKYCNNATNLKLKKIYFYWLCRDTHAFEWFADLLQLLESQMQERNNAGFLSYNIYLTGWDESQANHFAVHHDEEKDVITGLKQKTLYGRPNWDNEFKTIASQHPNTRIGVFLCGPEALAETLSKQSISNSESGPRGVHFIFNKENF
Method in brief: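 Intact COS-Nox2 cells in Hepes pH 7.4 buffer with 0.1 mM Amplex Red, 0.32 U/ml HRP and 150 U/mL SOD, drug 15 min at 37 °C; started with 5 µM PMA; fluorescence monitored 1 h at 37 °C; rate as RFU/min minus unstimulated cells; % of vehicle control.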

[2] = Cytotoxicity against african green monkey COS7 cells expressing human p22phox assessed as cell viability at 25 to 50 uM after 15 mins by luminogenic assay; type: cell-based; conditions: chlorocebus aethiops, cos-7, 0.25 h
Method in brief: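 COS-22 cells plated at 2.5 x 10³ cells/well in OPTIMEM, exposed 15 min to compounds at various concentrations; dead-cell protease release read with luminogenic AAF peptide substrate, signal before and after digitonin used to derive % dead; reported as % live cells (100 − % dead) per well.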

[3] = biological target: T2, NADPH oxidase 1 (Homo sapiens, UniProt Q9Y5S8); test: Inhibition of full length human NOX1 transfected in COS 22 cells assessed as inhibition of constitutive ROS generation by chemiluminescence assay; conditions: read-out: IC50
T2 sequence (Q9Y5S8 whole entry): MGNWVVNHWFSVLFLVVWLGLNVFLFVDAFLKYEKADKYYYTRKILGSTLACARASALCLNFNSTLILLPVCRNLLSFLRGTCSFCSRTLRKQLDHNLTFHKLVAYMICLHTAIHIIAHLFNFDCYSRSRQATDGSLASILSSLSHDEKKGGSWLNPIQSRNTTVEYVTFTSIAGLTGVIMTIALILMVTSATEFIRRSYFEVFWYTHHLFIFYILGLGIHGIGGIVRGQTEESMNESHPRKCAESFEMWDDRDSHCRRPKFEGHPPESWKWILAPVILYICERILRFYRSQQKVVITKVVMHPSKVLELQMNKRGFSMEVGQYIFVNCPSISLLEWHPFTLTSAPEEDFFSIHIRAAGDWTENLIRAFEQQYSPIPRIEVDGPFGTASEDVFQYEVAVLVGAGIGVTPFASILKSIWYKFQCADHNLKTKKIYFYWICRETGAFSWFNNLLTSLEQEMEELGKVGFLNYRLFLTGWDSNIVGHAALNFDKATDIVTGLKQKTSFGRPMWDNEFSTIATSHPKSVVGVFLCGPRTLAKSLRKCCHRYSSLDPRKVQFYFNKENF

IC50 [1]: 40 µM
IC50 [3]: 31 µM
SMILES: C=C(C)C[C@@H]1N[C@H]2CC(C)(C)[C@@H]1c1c(Br)cccc12 (racemic)
Activity [2]: Non-toxic
